Source: ChEMBL document CHEMBL1155251, “Efficient synthesis of the first betulonic acid-acetylene hybrids and their hepatoprotective and anti-inflammatory activity” (2009)
Active and inactive are the calls of the source. No cut-off for these calls is given here.

Assays:
[1] = system: Mus musculus; assay: Hepatoprotective activity against CCL4-induced hepatitis in mouse assessed as thiobarbiturate relative substance level at 50 mg/kg, po administered 1 hr prior to CCL4 challenge (reference value: 1.63+/- 0.24 ucat/L); assay type: functional
In short: (§1)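 Outbred male mice (22–25 g). Acute hepatitis induced by single oral 25% CCl4 in sunflower oil. Compounds given orally as water–Tween-80 suspension 1 h before induction; controls got vehicle. At least ten animals per group. Next day, serum ALP, ALT and AST measured with standard kits; TBARS measured by an established procedure.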

[2] = system: Mus musculus; assay: Hepatoprotective activity against CCL4-induced hepatitis in mouse assessed as aspartate amino transferase level at 50 mg/kg, po administered 1 hr prior to CCL4 challenge (reference value: 5.23+/- 0.76 ucat/L); assay type: functional; in short: as §1
[3] = system: Mus musculus; assay: Hepatoprotective activity against CCL4-induced hepatitis in mouse assessed as alkaline phosphatase level at 50 mg/kg, po administered 1 hr prior to CCL4 challenge (reference value: 18.27+/- 1.42 ucat/L); assay type: functional; in short: as §1
[4] = system: Mus musculus; assay: Hepatoprotective activity against CCL4-induced hepatitis in mouse assessed as […] level at 50 mg/kg, po administered 1 hr prior to CCL4 challenge (reference value: 5.04+/- 0.72 ucat/L); assay type: functional; in short: as §1
[5] = system: Mus musculus; assay: Antiinflammatory activity against carrageenan-induced paw edema in mouse assessed as decrease in index of hind paw edema at 20 mg/kg, po administered 1 hr prior to carrageenan challenge; assay type: functional, organism-based; set-up: dose 20 mg/kg
In short: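 Outbred male mice (22–25 g), ad libitum food/water. Dosed orally at 20 mg/kg as aqueous-Tween suspension 1 h before carrageenan; controls got water–Tween. Killed by cervical dislocation 5 h after phlogogen; hind paws cut at ankle and weighed. Edema index = (treated − untreated paw weight)/untreated paw weight.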

[6] = system: Mus musculus; assay: Hepatoprotective activity against CCL4-induced hepatitis in mouse assessed as aspartate amino transferase level at 100 mg/kg, po administered 1 hr prior to CCL4 challenge (reference value: 5.23+/- 0.76 ucat/L); assay type: functional; in short: as §1
[7] = system: Mus musculus; assay: Hepatoprotective activity against CCL4-induced hepatitis in mouse assessed as alkaline phosphatase level at 100 mg/kg, po administered 1 hr prior to CCL4 challenge (reference value: 18.27+/- 1.42 ucat/L); assay type: functional; in short: as §1
[8] = system: Mus musculus; assay: Hepatoprotective activity against CCL4-induced hepatitis in mouse assessed as […] level at 100 mg/kg, po administered 1 hr prior to CCL4 challenge (reference value: 5.04+/- 0.72 ucat/L); assay type: functional; in short: as §1
[9] = system: Mus musculus; assay: Hepatoprotective activity against CCL4-induced hepatitis in mouse assessed as thiobarbiturate relative substance level at 100 mg/kg, po administered 1 hr prior to CCL4 challenge (reference value: 1.63+/- 0.24 ucat/L); assay type: functional; in short: as §1
[10] = system: Mus musculus; assay: Hepatoprotective activity against CCL4-induced hepatitis in mouse assessed as thiobarbiturate relative substance level at 20 mg/kg, po administered 1 hr prior to CCL4 challenge (reference value: 1.63+/- 0.24 ucat/L); assay type: functional; in short: as §1
[11] = system: Mus musculus; assay: Hepatoprotective activity against CCL4-induced hepatitis in mouse assessed as alkaline phosphatase level at 20 mg/kg, po administered 1 hr prior to CCL4 challenge (reference value: 18.27+/- 1.42 ucat/L); assay type: functional; in short: as §1
[12] = system: Mus musculus; assay: Hepatoprotective activity against CCL4-induced hepatitis in mouse assessed as aspartate amino transferase level at 20 mg/kg, po administered 1 hr prior to CCL4 challenge (reference value: 5.23+/- 0.76 ucat/L); assay type: functional; in short: as §1
[13] = system: Mus musculus; assay: Hepatoprotective activity against CCL4-induced hepatitis in mouse assessed as […] level at 20 mg/kg, po administered 1 hr prior to CCL4 challenge (reference value: 5.04+/- 0.72 ucat/L); assay type: functional; in short: as §1

Row | SMILES | Activity [1] | Activity [2] | Activity [3] | Activity [4] | Activity [5] | also measured
1 | C=C(C)[C@@H]1CC[C@]2(C(=O)Nc3ccc(C#CCN4CCCCC4)cc3)CC[C@]3(C)[C@H](CC[C@@H]4[C@@]5(C)CCC(=O)C(C)(C)[C@@H]5CC[C@]43C)[C@@H]12 | 1.06 µmol/L | 3.25 ucat/L | 12.8 ucat/L | 3.08 ucat/L | Active | –
2 | O=C1c2c(O)cc(O)cc2O[C@H](c2ccc(O)c(O)c2)[C@H]1O [(+)-TAXIFOLIN] | – | – | – | – | – | Activity [6]: 3.88 ucat/L; Activity [7]: 11.31 ucat/L; Activity [8]: 3.63 ucat/L; Activity [9]: 1.42 µmol/L
3 | C=C(C)[C@@H]1CC[C@]2(C(=O)Nc3ccc(I)cc3)CC[C@]3(C)[C@H](CC[C@@H]4[C@@]5(C)CCC(=O)C(C)(C)[C@@H]5CC[C@]43C)[C@@H]12 | – | – | – | – | inactive | Activity [10]: 2.03 µmol/L; Activity [11]: 10.27 ucat/L; Activity [12]: 3.09 ucat/L; Activity [13]: 2.75 ucat/L
4 | COc1ccc2c(c1)c(CC(=O)O)c(C)n2C(=O)c1ccc(Cl)cc1 | – | – | – | – | Active | –
5 | C=C(C)[C@@H]1CC[C@]2(C(=O)Nc3ccc(C#CCN4CCOCC4)cc3)CC[C@]3(C)[C@H](CC[C@@H]4[C@@]5(C)CCC(=O)C(C)(C)[C@@H]5CC[C@]43C)[C@@H]12 | 3.21 µmol/L | 5.25 ucat/L | 14.28 ucat/L | 3.48 ucat/L | Active | –
